Measured values reported in ChEMBL document CHEMBL1795273, “Curcumin analogues as possible anti-proliferative & anti-inflammatory agents” (Eur J Med Chem, 2011).
Activity calls are given as the source filed them. The rule behind the calls is not given here.

Columns and labels:
[1] = Therapeutic index, ratio of LC50 for human SF268 cells to GI50 for human SF268 cells; format: cell-based, SF-268; conditions: read-out: TI
Summary of the method: (§1)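 Index is LC50/GI50 from the 48 h SRB growth assay (100–0.01 µM, 10-fold dilutions). Where LC50 exceeded 100 µM, the highest concentration tested, it was taken as 100 µM.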

SF-268 [2] = test: Antiproliferative activity against human SF268 cells after 48 hrs by sulforhodamine B assay; format: functional; conditions: SF-268, 48 h
Summary of the method: (§2)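 Cells grown in RPMI 1640 with 5% heat-inactivated FCS, 2 mM L-glutamine and antibiotics at 37 °C, 5% CO2; viability >95% by trypan blue. Seeded at 5.000-7.500 cells/well and preincubated 24 h. Compound in DMSO added at 10-fold dilutions (100 to 0.01 µM) for 48 h. TCA fixation, SRB staining, absorbance at 530 nm. GI50, TGI and LC50 derived. Three independent experiments, each in triplicate.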

NCI-H460 [3] = test: Antiproliferative activity against human NCI-H460 cells after 48 hrs by sulforhodamine B assay; format: functional; conditions: NCI-H460, 48 h; summary of the method: as §2
NCI-H460 [4] = test: Cytotoxicity against human NCI-H460 cells after 48 hrs by sulforhodamine B assay; format: cell-based; conditions: nci-h460, 48 h
Summary of the method: (§3)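 Cells grown in RPMI 1640 with 5% heat-inactivated FCS, 2 mM L-glutamine and antibiotics, 37 °C, 5% CO2; viability >95% by trypan blue. Seeded 5.000-7.500 cells/well and preincubated 24 h. Compounds in DMSO added at 10-fold dilutions (100 to 0.01 µM) for 48 h. Fixed with cold TCA, SRB-stained, absorbance read at 530 nm. GI50, TGI and LC50 derived from three independent experiments, each in triplicate.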

MCF7 [5] = test: Cytotoxicity against human MCF7 cells after 48 hrs by sulforhodamine B assay; format: cell-based; conditions: mcf7, 48 h; summary of the method: as §3
Rattus norvegicus [6] = test: Toxicity in Fischer-344 rat assessed as ulcerogenicity at 0.2 mmol/kg, ip; format: organism-based; conditions: in vivo
[7] = Lipophilicity, RM of the compound assessed by RPTLC; format: physicochemical
Summary of the method: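 Determined by reverse-phase TLC with plates developed in mobile-phase-saturated closed tanks at 24 °C and spots detected under UV. RM = log[(1/Rf) − 1], from 10 individual Rf measurements.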

Rattus norvegicus [8] = test: Antiinflammatory activity in carrageenan-induced Fischer-344 rat paw oedema at 0.01 mmol/kg, ip after 3.5 hrs; format: functional; conditions: for inhibition in vivo at 10 µmol/kg: Fischer-344, ip
Summary of the method: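 Fischer-344 rats (150–200g), both sexes, pregnant females excluded, 6–15 per group. Oedema induced in right hind paw by intradermal 0.1 mL 2% carrageenin in water. Compound given ip with the carrageenin, dissolved in water (HCl salt) or suspended with Tween 80 (bases). Euthanized at 3.5 h. Injected minus uninjected paw weight compared with water-treated controls as % inhibition. Mean of two experiments.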

[9] = biological target: Aldo-keto reductase family 1 member B1 (Rattus norvegicus) (UniProt P07943); test: Inhibition of ALR2 in Fischer-344 rat lens at 100 uM; format: tissue-based; conditions: Lens of camera-type eye
Summary of the method: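 Enzyme partially purified from lenses of Fischer-344 rats of both sexes. Lenses homogenized in cold water, spun at 10000 g, 0-4 °C, 15 min; supernatant precipitated at 40% ammonium sulphate saturation and spun again. Compound in 10% aqueous DMSO, tested at 100 µM. D,L-glyceraldehyde substrate; NADPH consumption read at 340 nm. At least triplicate.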

[10] = Therapeutic index, ratio of LC50 for human MCF7 cells to GI50 for human MCF7 cells; format: cell-based; conditions: read-out: TI; summary of the method: as §1
[11] = Inhibition of soybean 5LOX assessed as conversion of sodium linoleate to 13-[…] acid; design: species or system Glycine max
Summary of the method: (§4)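 Soybean lipoxygenase (1/9 × 10^-4 w/v in saline) incubated at room temperature with compound in DMSO and 0.1 mM sodium linoleate. Formation of 13-hydroperoxylinoleic acid followed at 234 nm. NDGA reference inhibitor. At least triplicate.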

[12] = Therapeutic index, ratio of LC50 for human NCI-H460 cells to GI50 for human NCI-H460 cells; format: cell-based; conditions: read-out: TI; summary of the method: as §1
MCF7 [13] = test: Antiproliferative activity against human MCF7 cells after 48 hrs by sulforhodamine B assay; format: functional; conditions: MCF7, 48 h; summary of the method: as §2
SF-268 [14] = test: Cytotoxicity against human SF268 cells after 48 hrs by sulforhodamine B assay; format: cell-based; conditions: sf-268, 48 h; summary of the method: as §3
Glycine max = test: Inhibition of soybean 5LOX assessed as conversion of sodium linoleate to 13-[…] acid at 100 uM; summary of the method: as §4

Row | Compound | selectivity ratio [1] | GI50 (SF-268 [2]) [µM] | TGI (SF-268 [2]) [µM] | GI50 (NCI-H460 [3]) [µM] | TGI (NCI-H460 [3]) [µM] | LC50 (NCI-H460 [4]) [µM] | LC50 (MCF7 [5]) [µM] | Activity (Rattus norvegicus [6]) | Rm [7] | inhibition in vivo at 10 µmol/kg (Rattus norvegicus [8]) [%] | inhibition [9] | selectivity ratio [10] | IC50 [11] [µM] | selectivity ratio [12] | GI50 (MCF7 [13]) [µM] | TGI (MCF7 [13]) [µM] | LC50 (SF-268 [14]) [µM] | inhibition (Glycine max) | inhibition (Rattus norvegicus [8])
1 | O=C1/C(=C/c2c[nH]c3ccccc23)CNC/C1=C\c1c[nH]c2ccccc12 | 2.5 | 3.3 | 5.7 | 3.5 | 6.1 | 8.7 | 8.2 | Non-toxic | 0.597 | 33 | 27.8% | 2.2 | 280 | 2.4 | 3.7 | 6 | 8.2 |  | 
2 | Cc1ccc(/C=C2\CNC/C(=C\c3ccc(C)s3)C2=O)s1 | 1.5 | 65.2 | > 100 | 99.3 | > 100 | > 100 | > 100 | Non-toxic | 0.031 | 62 | inactive | 1.2 |  | 1 | 80.7 | > 100 | > 100 | inactive | 
3 | COc1cc(/C=C/C(=O)CC(=O)/C=C/c2ccc(O)c(OC)c2)ccc1O [CURCUMIN] | 11.9 | 5.1 | 9.2 | 16.7 | 50.1 | 83.4 | 67.2 |  |  |  | 12% | 14.2 |  | 5 | 4.7 | 8.3 | 61 | 38% | 
4 | O=C1/C(=C/c2ccc3[nH]ccc3c2)CNC/C1=C\c1ccc2[nH]ccc2c1 |  | > 100 | > 100 | > 100 | > 100 | > 100 | > 100 | Non-toxic | 0.166 | 36 | inactive | 1.4 | 410 |  | 69.5 | > 100 | > 100 |  | 
5 | Cc1ccsc1/C=C1\CNC/C(=C\c2sccc2C)C1=O | 1.9 | 53.8 | > 100 | 73.2 | > 100 | > 100 | > 100 | Non-toxic | -0.03 | 27 | 56% | 1.6 |  | 1.4 | 63 | > 100 | > 100 | inactive | 
6 | COc1ccc2c(c1)c(CC(=O)O)c(C)n2C(=O)c1ccc(Cl)cc1 [INDOMETHACIN] |  |  |  |  |  |  |  |  |  | 47 |  |  |  |  |  |  |  |  | 
7 | O=C1/C(=C/c2cccs2)CNC/C1=C\c1cccs1 | 1 | 98.8 | > 100 | > 100 | > 100 | > 100 | > 100 | Non-toxic | 0.176 |  | 45.5% |  | 330 |  | > 100 | > 100 | > 100 |  | inactive
8 | O=C1/C(=C/c2ccc(OCc3ccc(Br)cc3)cc2)CNC/C1=C\c1ccc(OCc2ccc(Br)cc2)cc1 |  | > 100 | > 100 | > 100 | > 100 | > 100 | > 100 | Non-toxic | 0.076 | 49 | inactive | 2 |  |  | 49.9 | 96.8 | > 100 | 18% | 
9 | O=C1/C(=C/c2ccccc2)CNC/C1=C\c1ccccc1 | 10 | 0.9 | 4.7 | 2 | 6.1 | 10.3 | 9 | Non-toxic | 0.135 | 43 | 49% | 11.6 |  | 5.2 | 0.8 | 4.1 | 9.1 | 8% | 
10 | O=C1/C(=C/c2c[nH]cn2)CNC/C1=C\c1c[nH]cn1 |  | > 100 | > 100 | > 100 | > 100 | > 100 | > 100 | Non-toxic | -0.552 | 11.5 | inactive |  |  |  | > 100 | > 100 | > 100 | 36% | 
